Data: ChEMBL document CHEMBL3102784, “Salicylanilide diethyl phosphates: synthesis, antimicrobial activity and cytotoxicity” (Bioorg Med Chem, 2014)
The source made the active and inactive calls.

How the values were obtained:
[1] = system: Mycobacterium avium; assay: Antimycobacterial activity against isoniazid, rifampicin, ethambutol and ofloxacin-resistant Mycobacterium avium My 330/88 after 21 days; type: functional; settings: My 330/88, 504 h
Summary of the method: (§1)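 Micromethod MIC in Šula's semisynthetic medium at 37 °C. Compounds added in DMSO at 1000 down to 0.032 µmol/L. Isoniazid standard in sterile water at 0.5–250 µmol/L. Inocula: H37Rv 10^3, M. avium 10^5, M. kansasii 10^4. Read at 14 and 21 d, plus 7 d for M. kansasii.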

[2] = system: Mycobacterium avium; assay: Antimycobacterial activity against isoniazid, rifampicin, ethambutol and ofloxacin-resistant Mycobacterium avium My 330/88 after 14 days; type: functional; settings: My 330/88, 336 h; summary of the method: as §1
[3] = system: Mycobacterium tuberculosis; assay: Antimycobacterial activity against Mycobacterium tuberculosis H37Rv My 331/88 after 21 days; type: functional; settings: H37Rv My 331/88, 504 h; summary of the method: as §1
[4] = system: Mycobacterium tuberculosis; assay: Antimycobacterial activity against Mycobacterium tuberculosis H37Rv My 331/88 after 14 days; type: functional; settings: H37Rv My 331/88, 336 h; summary of the method: as §1
[5] = system: Trichophyton mentagrophytes; assay: Antifungal activity against Trichophyton mentagrophytes 445 after 120 hrs by broth microdilution method; type: functional; settings: Trichophyton mentagrophytes, 445, 120 h
Summary of the method: (§2)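 Filamentous dermatophyte tested by broth microdilution in RPMI 1640 with glutamine, fluconazole as reference. Value expressed as IC50 relative to growth control. Read at 72 and 120 h.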

[6] = system: Trichophyton mentagrophytes; assay: Antifungal activity against Trichophyton mentagrophytes 445 after 72 hrs by broth microdilution method; type: functional; settings: Trichophyton mentagrophytes, 445, 72 h; summary of the method: as §2
[7] = system: Lichtheimia corymbifera; assay: Antifungal activity against Absidia corymbifera 272 after 48 hrs by broth microdilution method; type: functional; settings: Lichtheimia corymbifera, 272, 48 h
Summary of the method: (§3)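 Broth microdilution in RPMI 1640 with glutamine, fluconazole as reference. For yeasts, MIC is ≥80% growth reduction (IC80) versus control. For filamentous fungi, the value is expressed as IC50. Readings at 24 and 48 h.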

[8] = system: Lichtheimia corymbifera; assay: Antifungal activity against Absidia corymbifera 272 after 24 hrs by broth microdilution method; type: functional; settings: Lichtheimia corymbifera, 272, 24 h; summary of the method: as §3
[9] = system: Aspergillus fumigatus; assay: Antifungal activity against Aspergillus fumigatus 231 after 48 hrs by broth microdilution method; type: functional; settings: Aspergillus fumigatus, 231, 48 h; summary of the method: as §3
[10] = system: Aspergillus fumigatus; assay: Antifungal activity against Aspergillus fumigatus 231 after 24 hrs by broth microdilution method; type: functional; settings: Aspergillus fumigatus, 231, 24 h; summary of the method: as §3
[11] = system: Trichosporon asahii; assay: Antifungal activity against Trichosporon asahii 1188 after 48 hrs by broth microdilution method; type: functional; settings: Trichosporon asahii, 1188, 48 h; summary of the method: as §3
[12] = system: Trichosporon asahii; assay: Antifungal activity against Trichosporon asahii 1188 after 24 hrs by broth microdilution method; type: functional; settings: Trichosporon asahii, 1188, 24 h; summary of the method: as §3
[13] = system: Pichia kudriavzevii; assay: Antifungal activity against Candida krusei E28 after 48 hrs by broth microdilution method; type: functional; settings: E28, 48 h; summary of the method: as §3
[14] = system: Pichia kudriavzevii; assay: Antifungal activity against Candida krusei E28 after 24 hrs by broth microdilution method; type: functional; settings: E28, 24 h; summary of the method: as §3
[15] = system: Candida albicans; assay: Antifungal activity against Candida albicans ATCC 44859 after 48 hrs by broth microdilution method; type: functional; settings: ATCC 44859, 48 h; summary of the method: as §3
[16] = system: Candida albicans; assay: Antifungal activity against Candida albicans ATCC 44859 after 24 hrs by broth microdilution method; type: functional; settings: ATCC 44859, 24 h; summary of the method: as §3
[17] = system: Nakaseomyces glabratus; assay: Antifungal activity against Candida glabrata 20/I at 500 micromol/L after 24 to 48 hrs by broth microdilution method; type: functional, organism-based; summary of the method: as §3
[18] = system: Candida tropicalis; assay: Antifungal activity against Candida tropicalis 156 at 500 micromol/L after 24 to 48 hrs by broth microdilution method; type: functional, organism-based; summary of the method: as §3
[19] = system: Pseudomonas aeruginosa; assay: Antibacterial activity against Pseudomonas aeruginosa CCM 1961 at 500 micromol/L after 24 to 48 hrs by broth microdilution method; type: functional, organism-based
Summary of the method: (§4)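 Broth microdilution in Mueller–Hinton broth, compounds dissolved in DMSO, tested over a dilution series from 500 downward. MIC taken as ≥95% growth reduction (IC95) versus drug-free control. Benzylpenicillin comparator. Readings at 24 and 48 h.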

[20] = system: Klebsiella pneumoniae; assay: Antibacterial activity against ESBL-positive Klebsiella pneumoniae J 14368/08 at 500 micromol/L after 24 to 48 hrs by broth microdilution method; type: functional, organism-based; summary of the method: as §4
[21] = system: Klebsiella pneumoniae; assay: Antibacterial activity against Klebsiella pneumoniae D 11750/08 at 500 micromol/L after 24 to 48 hrs by broth microdilution method; type: functional, organism-based; summary of the method: as §4
[22] = system: Escherichia coli; assay: Antibacterial activity against Escherichia coli CCM 4517 at 500 micromol/L after 24 to 48 hrs by broth microdilution method; type: functional, organism-based; summary of the method: as §4
[23] = system: Enterococcus sp.; assay: Antibacterial activity against Enterococcus sp. J 14365/08 at 500 micromol/L after 24 to 48 hrs by broth microdilution method; type: functional, organism-based; summary of the method: as §4
[24] = system: Staphylococcus epidermidis; assay: Antibacterial activity against Staphylococcus epidermidis H 6966/08 after 48 hrs by broth microdilution method; type: functional; settings: H 6966/08, 48 h; summary of the method: as §4
[25] = system: Staphylococcus epidermidis; assay: Antibacterial activity against Staphylococcus epidermidis H 6966/08 after 24 hrs by broth microdilution method; type: functional; settings: H 6966/08, 24 h; summary of the method: as §4
[26] = system: Staphylococcus aureus; assay: Antibacterial activity against methicillin-resistant Staphylococcus aureus H 5996/08 after 48 hrs by broth microdilution method; type: functional; settings: H 5996/08, 48 h; summary of the method: as §4
[27] = system: Staphylococcus aureus; assay: Antibacterial activity against methicillin-resistant Staphylococcus aureus H 5996/08 after 24 hrs by broth microdilution method; type: functional; settings: H 5996/08, 24 h; summary of the method: as §4
[28] = system: Staphylococcus aureus; assay: Antibacterial activity against Staphylococcus aureus CCM 4516/08 after 48 hrs by broth microdilution method; type: functional; settings: CCM 4516/08, 48 h; summary of the method: as §4
[29] = system: Staphylococcus aureus; assay: Antibacterial activity against Staphylococcus aureus CCM 4516/08 after 24 hrs by broth microdilution method; type: functional; settings: CCM 4516/08, 24 h; summary of the method: as §4
[30] = system: Mycobacterium kansasii; assay: Antimycobacterial activity against Mycobacterium kansasii 6509/96 after 21 days; type: functional; settings: 6509/96, 504 h; summary of the method: as §1
[31] = system: Mycobacterium kansasii; assay: Antimycobacterial activity against Mycobacterium kansasii 6509/96 after 14 days; type: functional; settings: 6509/96, 336 h; summary of the method: as §1
[32] = system: Mycobacterium kansasii; assay: Antimycobacterial activity against Mycobacterium kansasii 6509/96 after 7 days; type: functional; settings: 6509/96, 168 h; summary of the method: as §1
[33] = system: Mycobacterium kansasii; assay: Antimycobacterial activity against Mycobacterium kansasii My 235/80 after 21 days; type: functional; settings: My 235/80, 504 h; summary of the method: as §1
[34] = system: Mycobacterium kansasii; assay: Antimycobacterial activity against Mycobacterium kansasii My 235/80 after 14 days; type: functional; settings: My 235/80, 336 h; summary of the method: as §1
[35] = system: HepG2; assay: Cytotoxicity against human HepG2 cells after 24 hrs by CellTiter assay; type: cell-based; settings: HepG2, 24 h
Summary of the method: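 HepG2 cells (passage 27–33) in MEM with 10% FBS, L-glutamine and NEAA, seeded at 1×10^4 per well. Treated next day with compounds at 0.1–100 µM (or 0.1–25 µmol/L), triplicates, <1% DMSO, for 24 h at 37 °C, 5% CO2. MTS reagent added for 2 h, absorbance read at 490 nm. IC50 taken against untreated (100%) and 10% DMSO (0%) controls.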

[36] = system: Mycobacterium kansasii; assay: Antimycobacterial activity against Mycobacterium kansasii My 235/80 after 7 days; type: functional; settings: My 235/80, 168 h; summary of the method: as §1

CCOP(=O)(OCC)Oc1ccc(Br)cc1C(=O)Nc1cccc(C(F)(F)F)c1
> 500 µM: MIC50 [7] | MIC50 [8] | MIC50 [9] | MIC50 [10] | MIC80 [11] | MIC80 [12] | MIC80 [13] | MIC80 [14] | MIC80 [15] | MIC80 [16]
8 µM: MIC [30] | MIC [31] | MIC [33]
16 µM: MIC [1] | MIC [2]
inactive: Activity [17] | Activity [18] | Activity [19] | Activity [20] | Activity [21] | Activity [22] | Activity [23]
4 µM: MIC [32] | MIC [34] | MIC [36]
2 µM: MIC [3] | MIC [4]
7.81 µM: MIC95 [24] | MIC95 [25] | MIC95 [28] | MIC95 [29]
1.84 µM: IC50 [35]
62.5 µM: MIC50 [5] | MIC50 [6]
15.6 µM: MIC95 [26] | MIC95 [27]

CCOP(=O)(OCC)Oc1ccc(Br)cc1C(=O)Nc1cccc(F)c1
5.54 µM: IC50 [35]
16 µM: MIC [30] | MIC [31] | MIC [33] | MIC [34]
250 µM: MIC95 [24] | MIC95 [25] | MIC95 [26] | MIC95 [27] | MIC95 [28]
32 µM: MIC [1] | MIC [2]
inactive: Activity [17] | Activity [18] | Activity [19] | Activity [20] | Activity [21] | Activity [22] | Activity [23]
8 µM: MIC [3] | MIC [4] | MIC [32] | MIC [36]
> 500 µM: MIC50 [7] | MIC50 [8] | MIC50 [9] | MIC50 [10] | MIC80 [11] | MIC80 [12] | MIC80 [13] | MIC80 [14] | MIC80 [15] | MIC80 [16]
62.5 µM: MIC50 [5] | MIC50 [6]
125 µM: MIC95 [29]
